One block for each compound: values may come before it. Active and inactive are the calls of the source. No cut-off for these calls is given here.
Key:
[1] = tested on: Plasma; assay: Fraction unbound in human at 15 mg, po pretreated with itraconazole at 200 mg, po qd for 4 days; assay type: ADME, organism-based; details: in vivo, 96 h
How it was run: (§1)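 Plasma drawn 5 h after the single oral dose in each crossover phase (control, voriconazole 400 mg q12h day 1 then 200 mg q12h day 2, or itraconazole 200 mg daily for 4 days, last azole dose 1 h before). Ultrafiltered through a YM30 membrane at 1,200 x g, 25°C, 30 min. Free drug by LC-MS/MS; bound fraction derived from free versus total.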

[2] = tested on: Homo sapiens; assay: Inhibition of TxB2 production in human blood at 15 mg, po after 24 hrs by enzyme immunoassay pretreated with voriconazole at 400 mg, po every 12 hrs for 1 day and 200, po mg every 12 hrs for one additional day; assay type: functional
How it was run: (§2)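 Design: 12 healthy males, Latin-square three-phase crossover, 4-week washout; 15 mg oral meloxicam given fasted 1 h after the last voriconazole dose. Blood taken before and at 5, 8, 12, 24, 48 h into glass tubes without anticoagulant, clotted 1 h at 37°C. Serum TxB2 measured by enzyme immunoassay. Reported as percent decrease versus each subject's own baseline.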

[3] = tested on: Plasma; assay: Fraction unbound in human at 15 mg, po pretreated with voriconazole at 400 mg, po every 12 hrs for 1 day and 200, po mg every 12 hrs for one additional day; assay type: ADME, organism-based; details: in vivo
How it was run: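 Healthy volunteers, open-label randomized crossover; 15 mg oral meloxicam given fasted 1 h after the last voriconazole dose. Plasma drawn 5 h post-dose; 1 ml ultrafiltered (YM30 filter, 1,200 x g, 25°C, 30 min). Unbound meloxicam measured by LC-MS/MS (positive ion, piroxicam internal standard; standards 0.5–50 ng/ml), all samples in one run.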

[4] = tested on: Homo sapiens; assay: Toxicity in human assessed as photophobia at 400 mg, po every 12 hrs for 1 day and 200, po mg every 12 hrs for one additional day; assay type: organism-based; details: in vivo
[5] = tested on: Homo sapiens; assay: Inhibition of TxB2 production in human blood at 15 mg, po after 48 hrs by enzyme immunoassay pretreated with voriconazole at 400 mg, po every 12 hrs for 1 day and 200, po mg every 12 hrs for one additional day; assay type: functional; how it was run: as §2
[6] = tested on: Homo sapiens; assay: Inhibition of TxB2 production in human blood at 15 mg, po after 12 hrs by enzyme immunoassay pretreated with voriconazole at 400 mg, po every 12 hrs for 1 day and 200, po mg every 12 hrs for one additional day; assay type: functional; how it was run: as §2
[7] = tested on: Homo sapiens; assay: Inhibition of TxB2 production in human blood at 15 mg, po after 5 hrs by enzyme immunoassay pretreated with voriconazole at 400 mg, po every 12 hrs for 1 day and 200, po mg every 12 hrs for one additional day; assay type: functional; how it was run: as §2
[8] = tested on: Homo sapiens; assay: Inhibition of TxB2 production in human blood at 15 mg, po after 8 hrs by enzyme immunoassay pretreated with voriconazole at 400 mg, po every 12 hrs for 1 day and 200, po mg every 12 hrs for one additional day; assay type: functional; how it was run: as §2
[9] = tested on: Homo sapiens; assay: Toxicity in human assessed as altered color vision changes at 400 mg, po every 12 hrs for 1 day and 200, po mg every 12 hrs for one additional day; assay type: organism-based; details: in vivo
[10] = tested on: Homo sapiens; assay: Inhibition of TxB2 production in human blood at 15 mg, po after 12 hrs by enzyme immunoassay; assay type: functional
How it was run: (§3)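 Ex vivo COX-1 index in healthy volunteers. Blood drawn without anticoagulant before and 5, 8, 12, 24, 48 h after the single oral dose, then clotted 1 h at 37°C. Serum TxB2 measured by enzyme immunoassay. Percent decrease calculated against each subject's own predose baseline, within a crossover with control or azole-pretreated phases.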

[11] = tested on: Plasma; assay: Fraction unbound in human plasma at 15 mg, po; assay type: ADME, organism-based; details: in vivo; how it was run: as §1
[12] = Protein binding in human at 15 mg, po pretreated with itraconazole at 200 mg, po qd for 4 days measured after 5 hrs last post dose; assay type: ADME, organism-based; details: plasma, read-out: PPB (converted); how it was run: as §1
[13] = AUC (0 to 72 hrs) in human at 15 mg, po; assay type: ADME, organism-based; parameters: dose 15 mg, time < 72 hr, route oral; details: plasma
How it was run: (§4)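 Healthy male volunteers (n=12), randomized three-phase Latin-square crossover with 4-week washout; single oral dose after overnight fast, lunch at 4 h. Venous plasma sampled predose and 1–72 h, stored –70°C; total drug by LC-MS/MS (piroxicam internal standard). Cmax and Tmax read directly from concentration data; AUC0-72 by linear (rising) / log (descending) trapezoidal rule.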

[14] = tested on: Homo sapiens; assay: Inhibition of TxB2 production in human blood at 15 mg, po after 5 hrs by enzyme immunoassay; assay type: functional; how it was run: as §3
[15] = tested on: Homo sapiens; assay: Inhibition of TxB2 production in human blood at 15 mg, po after 24 hrs by enzyme immunoassay; assay type: functional; how it was run: as §3
[16] = tested on: Homo sapiens; assay: Inhibition of TxB2 production in human blood at 15 mg, po after 8 hrs by enzyme immunoassay; assay type: functional; how it was run: as §3
[17] = Cmax in human at 15 mg, po; assay type: ADME, organism-based; parameters: dose 15 mg, route oral; details: in vivo; how it was run: as §4
[18] = Tmax in human at 15 mg, po; assay type: ADME, organism-based; details: in vivo; how it was run: as §4
[19] = tested on: Homo sapiens; assay: Inhibition of TxB2 production in human blood at 15 mg, po after 48 hrs by enzyme immunoassay pretreated with itraconazole at 200 mg, po qd for 4 days; assay type: functional; how it was run: as §3
[20] = tested on: Homo sapiens; assay: Inhibition of TxB2 production in human blood at 15 mg, po measured up to 48 hrs by enzyme immunoassay pretreated with itraconazole at 200 mg, po qd for 4 days; assay type: functional, organism-based; how it was run: as §3
[21] = tested on: Homo sapiens; assay: Inhibition of TxB2 production in human blood at 15 mg, po after 48 hrs by enzyme immunoassay; assay type: functional; how it was run: as §3
[22] = Protein binding in human plasma at 15 mg, po after 5 hrs; assay type: ADME, organism-based; details: read-out: PPB (converted); how it was run: as §1
[23] = Protein binding in human at 15 mg, po pretreated with voriconazole at 400 mg, po every 12 hrs for 1 day and 200, po mg every 12 hrs for one additional day measured after 5 hrs last post dose; assay type: ADME, organism-based; details: plasma, read-out: PPB (converted); how it was run: as §1

Fu [1]: 0.18%
Compound: CCC(C)n1ncn(-c2ccc(N3CCN(c4ccc(OCC5COC(Cn6cncn6)(c6ccc(Cl)cc6Cl)O5)cc4)CC3)cc2)c1=O (stereo not drawn) [ITRACONAZOLE]

Compound: C[C@@H](c1ncncc1F)[C@](O)(Cn1cncn1)c1ccc(F)cc1F [VORICONAZOLE]
inhibition (INH) [2]: 31%
Fu [3]: 0.17%
Activity [4]: Toxic
inhibition (INH) [5]: 14%
inhibition (INH) [6]: 49%
inhibition (INH) [7]: 37%
inhibition (INH) [8]: 46%
Activity [9]: Toxic

Fu [11]: 0.18%
fraction unbound at 5 h [12]: 0.0018
AUC(0-t) at 72 h [13]: 32.4 µg·h/mL
Cmax [17]: 1.25 µg/mL
Tmax [18]: 4 h
inhibition [20]: inactive
fraction unbound at 5 h [22]: 0.0017
fraction unbound at 5 h [23]: 0.0017
Compound: Cc1cnc(NC(=O)C2=C(O)c3ccccc3S(=O)(=O)N2C)s1 [MELOXICAM]
inhibition (INH) [10]: 56%
inhibition (INH) [14]: 30%
inhibition (INH) [15]: 28%
inhibition (INH) [16]: 37%
inhibition (INH) [19]: 29%
inhibition (INH) [21]: 25%

— ChEMBL document CHEMBL1629603, “Voriconazole increases while itraconazole decreases plasma meloxicam concentrations” (Antimicrob Agents Chemother, 2009)
